Experimental data: ChEMBL document CHEMBL4610035, “Synthesis and biological evaluation of novel 3-benzylcoumarin-imidazolium salts” (Bioorg Med Chem Lett, 2020)

Tests used:
SMMC-7721 [1] = test: Antiproliferative activity against human SMMC7721 cells assessed as growth inhibition incubated up to 4 days by MTS assay; assay type: functional, cell-based; conditions: SMMC-7721, 96 h
Method in brief: (§1)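 Five human tumour cell lines were assayed by MTS. IC50 is the compound concentration that cuts optical density of treated cells by 50% relative to untreated cells. Mean of three independent determinations.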

SMMC-7721 [2] = test: Induction of apoptosis in human SMMC7721 cells assessed as necrotic cells at 4 uM after 48 hrs by Annexin-V/PI-staining based flow cytometry (reference value: 1.24%); assay type: functional
MCF7 = test: Antiproliferative activity against human MCF7 cells assessed as growth inhibition incubated up to 4 days by MTS assay; assay type: functional, cell-based; conditions: MCF7, 96 h; method in brief: as §1
SMMC-7721 [3] = test: Induction of cell cycle arrest in human SMMC7721 cells assessed as accumulation at G2/M phase at 2 uM after 24 hrs by propidium iodide staining based flow cytometric analysis (reference value: 6.70 +/- 0.63%); assay type: functional
SMMC-7721 [4] = test: Induction of apoptosis in human SMMC7721 cells assessed as viable cells at 2 uM after 48 hrs by Annexin-V/PI-staining based flow cytometry (reference value: 96.9%); assay type: functional; conditions: SMMC-7721, 48 h, read-out: Activity
HL-60 = test: Antiproliferative activity against human HL60 cells assessed as growth inhibition incubated up to 4 days by MTS assay; assay type: functional, cell-based; conditions: HL-60, 96 h; method in brief: as §1
SMMC-7721 [5] = test: Induction of apoptosis in human SMMC7721 cells assessed as late apoptotic cells at 4 uM after 48 hrs by Annexin-V/PI-staining based flow cytometry (reference value: 0.649%); assay type: functional
SMMC-7721 [6] = test: Induction of cell cycle arrest in human SMMC7721 cells assessed as accumulation at G2/M phase at 8 uM after 24 hrs by propidium iodide staining based flow cytometric analysis (reference value: 6.70 +/- 0.63%); assay type: functional
SW480 = test: Antiproliferative activity against human SW480 cells assessed as growth inhibition incubated up to 4 days by MTS assay; assay type: functional, cell-based; conditions: SW480, 96 h; method in brief: as §1
SMMC-7721 [7] = test: Induction of apoptosis in human SMMC7721 cells assessed as late apoptotic cells at 2 uM after 48 hrs by Annexin-V/PI-staining based flow cytometry (reference value: 0.649%); assay type: functional
SMMC-7721 [8] = test: Induction of cell cycle arrest in human SMMC7721 cells assessed as accumulation at G0/G1 phase at 8 uM after 24 hrs by propidium iodide staining based flow cytometric analysis (reference value: 63.71 +/- 0.31%); assay type: functional
SMMC-7721 [9] = test: Induction of cell cycle arrest in human SMMC7721 cells assessed as accumulation at S phase at 2 uM after 24 hrs by propidium iodide staining based flow cytometric analysis (reference value: 23.26 +/- 0.57%); assay type: functional
SMMC-7721 [10] = test: Induction of cell cycle arrest in human SMMC7721 cells assessed as accumulation at S phase at 4 uM after 24 hrs by propidium iodide staining based flow cytometric analysis (reference value: 23.26 +/- 0.57%); assay type: functional
SMMC-7721 [11] = test: Induction of cell cycle arrest in human SMMC7721 cells assessed as accumulation at S phase at 8 uM after 24 hrs by propidium iodide staining based flow cytometric analysis (reference value: 23.26 +/- 0.57%); assay type: functional
SMMC-7721 [12] = test: Induction of cell cycle arrest in human SMMC7721 cells assessed as accumulation at G0/G1 phase at 2 uM after 24 hrs by propidium iodide staining based flow cytometric analysis (reference value: 63.71 +/- 0.31%); assay type: functional
SMMC-7721 [13] = test: Induction of apoptosis in human SMMC7721 cells assessed as necrotic cells at 2 uM after 48 hrs by Annexin-V/PI-staining based flow cytometry (reference value: 1.24%); assay type: functional
SMMC-7721 [14] = test: Induction of cell cycle arrest in human SMMC7721 cells assessed as accumulation at G2/M phase at 4 uM after 24 hrs by propidium iodide staining based flow cytometric analysis (reference value: 6.70 +/- 0.63%); assay type: functional
SMMC-7721 [15] = test: Induction of apoptosis in human SMMC7721 cells assessed as early apoptotic cells at 4 uM after 48 hrs by Annexin-V/PI-staining based flow cytometry (reference value: 1.25%); assay type: functional
SMMC-7721 [16] = test: Induction of apoptosis in human SMMC7721 cells assessed as viable cells at 8 uM after 48 hrs by Annexin-V/PI-staining based flow cytometry (reference value: 96.9%); assay type: functional; conditions: SMMC-7721, 48 h, read-out: Activity
SMMC-7721 [17] = test: Induction of apoptosis in human SMMC7721 cells assessed as early apoptotic cells at 8 uM after 48 hrs by Annexin-V/PI-staining based flow cytometry (reference value: 1.25%); assay type: functional
SMMC-7721 [18] = test: Induction of apoptosis in human SMMC7721 cells assessed as necrotic cells at 8 uM after 48 hrs by Annexin-V/PI-staining based flow cytometry (reference value: 1.24%); assay type: functional
SMMC-7721 [19] = test: Induction of cell cycle arrest in human SMMC7721 cells assessed as accumulation at sub-G1 phase at 8 uM after 24 hrs by propidium iodide staining based flow cytometric analysis (reference value: 3.173 +/- 0.26%); assay type: functional
SMMC-7721 [20] = test: Induction of apoptosis in human SMMC7721 cells assessed as viable cells at 4 uM after 48 hrs by Annexin-V/PI-staining based flow cytometry (reference value: 96.9%); assay type: functional; conditions: SMMC-7721, 48 h, read-out: Activity
SMMC-7721 [21] = test: Induction of cell cycle arrest in human SMMC7721 cells assessed as accumulation at sub-G1 phase at 4 uM after 24 hrs by propidium iodide staining based flow cytometric analysis (reference value: 3.173 +/- 0.26%); assay type: functional
SMMC-7721 [22] = test: Induction of cell cycle arrest in human SMMC7721 cells assessed as accumulation at G0/G1 phase at 4 uM after 24 hrs by propidium iodide staining based flow cytometric analysis (reference value: 63.71 +/- 0.31%); assay type: functional
SMMC-7721 [23] = test: Induction of cell cycle arrest in human SMMC7721 cells assessed as accumulation at sub-G1 phase at 2 uM after 24 hrs by propidium iodide staining based flow cytometric analysis (reference value: 3.173 +/- 0.26%); assay type: functional
SMMC-7721 [24] = test: Induction of apoptosis in human SMMC7721 cells assessed as late apoptotic cells at 8 uM after 48 hrs by Annexin-V/PI-staining based flow cytometry (reference value: 0.649%); assay type: functional
A549 = test: Antiproliferative activity against human A549 cells assessed as growth inhibition incubated up to 4 days by MTS assay; assay type: functional, cell-based; conditions: A549, 96 h; method in brief: as §1
SMMC-7721 [25] = test: Induction of apoptosis in human SMMC7721 cells assessed as early apoptotic cells at 2 uM after 48 hrs by Annexin-V/PI-staining based flow cytometry (reference value: 1.25%); assay type: functional

IC50 (SMMC-7721 [1]): 3770 nM | IC50 (MCF7): 2040 nM | IC50 (HL-60): 2070 nM | IC50 (SW480): 2320 nM | IC50 (A549): 4510 nM
SMILES: Cc1cc2c(cc1C)[n+](CC(=O)c1ccc3ccccc3c1)cn2C(c1ccccc1)c1cc2ccccc2oc1=O.[Br-] (centres undefined)
Activity (SMMC-7721 [2]): 0.541% | Activity (SMMC-7721 [3]): 6.92% | viability at 2 µM (SMMC-7721 [4]): 96.4% | Activity (SMMC-7721 [5]): 1.39% | Activity (SMMC-7721 [6]): 9.68% | Activity (SMMC-7721 [7]): 0.698% | Activity (SMMC-7721 [8]): 70.88% | Activity (SMMC-7721 [9]): 21.82% | Activity (SMMC-7721 [10]): 22.47% | Activity (SMMC-7721 [11]): 16.42% | Activity (SMMC-7721 [12]): 65.02% | Activity (SMMC-7721 [13]): 1.58% | Activity (SMMC-7721 [14]): 7.59% | Activity (SMMC-7721 [15]): 4.82% | viability at 8 µM (SMMC-7721 [16]): 60.9% | Activity (SMMC-7721 [17]): 25.6% | Activity (SMMC-7721 [18]): 2.27% | Activity (SMMC-7721 [19]): 2.54% | viability at 4 µM (SMMC-7721 [20]): 93.2% | Activity (SMMC-7721 [21]): 5.16% | Activity (SMMC-7721 [22]): 67.69% | Activity (SMMC-7721 [23]): 3.25% | Activity (SMMC-7721 [24]): 11.2% | Activity (SMMC-7721 [25]): 1.3%
